Converted amounts (≈) assume the structure as drawn.
Legend:
Assay type in all cases: functional
Aspergillus fumigatus [1] = assay: Antifungal activity against Aspergillus fumigatus NCIM N0.902 after 3 to 4 days by serial plate dilution method
Staphylococcus aureus [2] = assay: Antibacterial activity against Staphylococcus aureus ATCC 25923 after 16 to 18 hrs by serial plate dilution method
Bacillus subtilis [3] = assay: Antibacterial activity against Bacillus subtilis after 16 to 18 hrs by […]
Klebsiella pneumoniae [4] = assay: Antibacterial activity against Klebsiella pneumoniae at MIC after 3 to 4 days
Method in brief: (§1)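 Agar well diffusion on seeded agar plates, 20 mL agar per dish, dried 1 h at 37 °C. Wells punched and loaded with test compound in DMSO at its MIC. DMSO-only control. Plates run in triplicate and kept 3-4 days at 37 °C. Inhibition zone diameter measured.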

Talaromyces marneffei [5] = assay: Antifungal activity against Penicillium marneffei after 3 to 4 days by serial plate dilution method
Candida albicans [6] = assay: Antifungal activity against Candida albicans at MIC after 3 to 4 days
Method in brief: (§2)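 Fungal suspension made by transferring a loopful of culture to 3 mL saline and seeding agar plates, 20 mL agar per dish, dried 1 h at 37 °C. Punched wells loaded with test compound in DMSO at its MIC. DMSO-only control. Triplicate plates held 3-4 days at 37 °C. Inhibition zone diameter measured.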

Staphylococcus aureus [7] = assay: Antibacterial activity against Staphylococcus aureus ATCC 25923 at […] after 3 to 4 days; method in brief: as §1
Bacillus subtilis [8] = assay: Antibacterial activity against Bacillus subtilis at MIC after 3 to 4 days; method in brief: as §1
Talaromyces marneffei [9] = assay: Antifungal activity against Penicillium marneffei at MIC after 3 to 4 days; method in brief: as §2
Aspergillus fumigatus [10] = assay: Antifungal activity against Aspergillus fumigatus NCIM N0.902 at MIC after 3 to 4 days; method in brief: as §2
[11] = system: Mycobacterium tuberculosis; assay: Antitubercular activity against Mycobacterium tuberculosis H37Rv after 7 days by resazurin assay; settings: 168 h
Method in brief: (§3)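 M. tuberculosis H37Rv ATCC 27294 grown in Middlebrook 7H9 broth with 10% OADC and adjusted to McFarland 2. Culture was diluted 1:4 into fresh medium. Compounds came from 2 mg/mL DMF stocks, screened first at 1, 10 and 100, then at 0.3125–5. DMF-only controls were included. After 7 days at 37 °C, 0.01% resazurin was added; a blue-to-pink change marked growth, and the MIC was read.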

Candida albicans [12] = assay: Antifungal activity against Candida albicans after 3 to 4 days by serial plate dilution method
Aspergillus flavus [13] = assay: Antifungal activity against Aspergillus flavus NCIM N0.524 after 3 to 4 days by serial plate dilution method
Klebsiella pneumoniae [14] = assay: Antibacterial activity against Klebsiella pneumoniae after 16 to 18 hrs by […]
Escherichia coli [15] = assay: Antibacterial activity against Escherichia coli ATCC 25922 after 16 to 18 hrs by […]
[16] = system: Mycolicibacterium fortuitum; assay: Antitubercular activity against Mycobacterium fortuitum ATCC 19542 after 7 days by resazurin assay; settings: ATCC 19542, 168 h
Method in brief: (§4)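 Middlebrook 7H9 broth with 10% OADC, culture adjusted to McFarland 2. 50 µL culture added to 150 µL fresh medium. Stocks at 2 mg/mL in DMF, tested first at 1, 10 and 100 µg/mL, then at 0.3125-5 µg/mL. DMF controls. After 7 days at 37 °C, 0.01% resazurin added. Blue-to-pink change read for MIC.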

Aspergillus flavus [17] = assay: Antifungal activity against Aspergillus flavus NCIM N0.524 at MIC after 3 to 4 days; method in brief: as §2
Escherichia coli [18] = assay: Antibacterial activity against Escherichia coli ATCC 25922 at MIC after 3 to 4 days; method in brief: as §1
[19] = system: Mycobacterium tuberculosis; assay: Antitubercular activity against Mycobacterium tuberculosis H37Rv assessed as growth inhibition after 7 days by resazurin assay; method in brief: as §3
[20] = system: Mycolicibacterium smegmatis; assay: Antitubercular activity against Mycobacterium smegmatis ATCC 19420 after 7 days by resazurin assay; settings: ATCC 19420, 168 h; method in brief: as §4
Pseudomonas aeruginosa [21] = assay: Antibacterial activity against Pseudomonas aeruginosa ATCC 27853 at MIC after 3 to 4 days; method in brief: as §1
[22] = system: Trichophyton mentagrophytes; assay: Antifungal activity against Trichophyton mentagrophytes at MIC after 3 to 4 days; method in brief: as §2
[23] = system: Trichophyton mentagrophytes; assay: Antifungal activity against Trichophyton mentagrophytes after 3 to 4 days by serial plate dilution method
Pseudomonas aeruginosa [24] = assay: Antibacterial activity against Pseudomonas aeruginosa ATCC 27853 after 16 to 18 hrs by […]

Row | SMILES | MIC (Aspergillus fumigatus [1]) | MIC (Bacillus subtilis [3]) | diameter of the inhibition zone (DIZ) (Klebsiella pneumoniae [4]) | MIC (Talaromyces marneffei [5]) | diameter of the inhibition zone (DIZ) (Candida albicans [6]) | diameter of the inhibition zone (DIZ) (Staphylococcus aureus [7]) | diameter of the inhibition zone (DIZ) (Bacillus subtilis [8]) | diameter of the inhibition zone (DIZ) (Talaromyces marneffei [9]) | diameter of the inhibition zone (DIZ) (Aspergillus fumigatus [10]) | MIC [11] | MIC (Candida albicans [12]) | MIC (Aspergillus flavus [13]) | MIC (Klebsiella pneumoniae [14]) | MIC [16] | diameter of the inhibition zone (DIZ) (Aspergillus flavus [17]) | diameter of the inhibition zone (DIZ) (Escherichia coli [18]) | growth inhibition (GI) [19] | MIC [20] | diameter of the inhibition zone (DIZ) (Pseudomonas aeruginosa [21]) | diameter of the inhibition zone (DIZ) [22] | further results
1 | Nc1nc(COC(=O)C2(c3ccc(Cl)cc3)CC2)cs1 | 25 µg/mL (≈ 81 µM) | 12.5 µg/mL (≈ 40.5 µM) | 16 mm | 25 µg/mL (≈ 81 µM) | <10 mm | 11 mm | 11 mm | <10 mm | <10 mm | 1 µg/mL (≈ 3.24 µM) | 25 µg/mL (≈ 81 µM) | 25 µg/mL (≈ 81 µM) | 6.25 µg/mL (≈ 20.2 µM) | 1.25 µg/mL (≈ 4.05 µM) | <10 mm | 16 mm | 90% | 1 µg/mL (≈ 3.24 µM) | 11 mm | <10 mm | MIC (Staphylococcus aureus [2]): 12.5 µg/mL (≈ 40.5 µM); MIC (Escherichia coli [15]): 6.25 µg/mL (≈ 20.2 µM); MIC [23]: 25 µg/mL (≈ 81 µM); MIC (Pseudomonas aeruginosa [24]): 12.5 µg/mL (≈ 40.5 µM)
2 | Nc1nc(COC(=O)Cc2cccc(C(F)(F)F)c2)cs1 | 12.5 µg/mL (≈ 39.5 µM) | 6.25 µg/mL (≈ 19.8 µM) | 11 mm | 25 µg/mL (≈ 79 µM) | <10 mm | 16 mm | 16 mm | <10 mm | 11 mm | 0.625 µg/mL (≈ 1.98 µM) | 25 µg/mL (≈ 79 µM) | 12.5 µg/mL (≈ 39.5 µM) | 12.5 µg/mL (≈ 39.5 µM) | 10 µg/mL (≈ 31.6 µM) | 11 mm | 16 mm | 95% | 10 µg/mL (≈ 31.6 µM) | 16 mm | 11 mm | MIC (Staphylococcus aureus [2]): 6.25 µg/mL (≈ 19.8 µM); MIC (Escherichia coli [15]): 6.25 µg/mL (≈ 19.8 µM); MIC [23]: 12.5 µg/mL (≈ 39.5 µM); MIC (Pseudomonas aeruginosa [24]): 6.25 µg/mL (≈ 19.8 µM)
3 | Nc1nc(COC(=O)Cc2ccccc2OC(F)(F)F)cs1 | 6.25 µg/mL (≈ 18.8 µM) | 12.5 µg/mL (≈ 37.6 µM) | <10 mm | 6.25 µg/mL (≈ 18.8 µM) | 16 mm | 11 mm | 11 mm | 16 mm | 16 mm | 5 µg/mL (≈ 15 µM) | 6.25 µg/mL (≈ 18.8 µM) | 6.25 µg/mL (≈ 18.8 µM) | 25 µg/mL (≈ 75.2 µM) | > 100 µg/mL | 16 mm | 11 mm | <90% | > 100 µg/mL | <10 mm | 16 mm | MIC (Staphylococcus aureus [2]): 12.5 µg/mL (≈ 37.6 µM); MIC (Escherichia coli [15]): 12.5 µg/mL (≈ 37.6 µM); MIC [23]: 6.25 µg/mL (≈ 18.8 µM); MIC (Pseudomonas aeruginosa [24]): 25 µg/mL (≈ 75.2 µM)
4 | Nc1nc(COC(=O)c2cc(F)cc(C(F)(F)F)c2)cs1 | 6.25 µg/mL (≈ 19.5 µM) | 12.5 µg/mL (≈ 39 µM) | <10 mm | 6.25 µg/mL (≈ 19.5 µM) | 16 mm | 11 mm | 11 mm | 16 mm | 16 mm | 1 µg/mL (≈ 3.12 µM) | 6.25 µg/mL (≈ 19.5 µM) | 6.25 µg/mL (≈ 19.5 µM) | 25 µg/mL (≈ 78.1 µM) | 10 µg/mL (≈ 31.2 µM) | 16 mm | <10 mm | 90% | > 100 µg/mL | 11 mm | 16 mm | MIC (Staphylococcus aureus [2]): 12.5 µg/mL (≈ 39 µM); MIC (Escherichia coli [15]): 25 µg/mL (≈ 78.1 µM); MIC [23]: 6.25 µg/mL (≈ 19.5 µM); MIC (Pseudomonas aeruginosa [24]): 12.5 µg/mL (≈ 39 µM)
5 | N#CCCc1cccc(C(=O)OCc2csc(N)n2)c1 | 25 µg/mL (≈ 87 µM) | 6.25 µg/mL (≈ 21.8 µM) | 11 mm | 6.25 µg/mL (≈ 21.8 µM) | 11 mm | 16 mm | 16 mm | 16 mm | <10 mm | 0.625 µg/mL (≈ 2.18 µM) | 12.5 µg/mL (≈ 43.5 µM) | 6.25 µg/mL (≈ 21.8 µM) | 12.5 µg/mL (≈ 43.5 µM) | 10 µg/mL (≈ 34.8 µM) | 16 mm | 16 mm | 95% | 1 µg/mL (≈ 3.48 µM) | 16 mm | <10 mm | MIC (Staphylococcus aureus [2]): 6.25 µg/mL (≈ 21.8 µM); MIC (Escherichia coli [15]): 6.25 µg/mL (≈ 21.8 µM); MIC [23]: 25 µg/mL (≈ 87 µM); MIC (Pseudomonas aeruginosa [24]): 6.25 µg/mL (≈ 21.8 µM)
6 | N#Cc1ccccc1C(=O)OCc1csc(N)n1 | 12.5 µg/mL (≈ 48.2 µM) | 25 µg/mL (≈ 96.4 µM) | 11 mm | 25 µg/mL (≈ 96.4 µM) | 16 mm | 11 mm | <10 mm | <10 mm | 11 mm | 5 µg/mL (≈ 19.3 µM) | 6.25 µg/mL (≈ 24.1 µM) | 12.5 µg/mL (≈ 48.2 µM) | 12.5 µg/mL (≈ 48.2 µM) | > 100 µg/mL | 11 mm | 16 mm | <90% | > 100 µg/mL | 16 mm | <10 mm | MIC (Staphylococcus aureus [2]): 12.5 µg/mL (≈ 48.2 µM); MIC (Escherichia coli [15]): 6.25 µg/mL (≈ 24.1 µM); MIC [23]: 25 µg/mL (≈ 96.4 µM); MIC (Pseudomonas aeruginosa [24]): 6.25 µg/mL (≈ 24.1 µM)
7 | Nc1nc(COC(=O)c2cccs2)cs1 | 6.25 µg/mL (≈ 26 µM) | 25 µg/mL (≈ 104 µM) | <10 mm | 25 µg/mL (≈ 104 µM) | 11 mm | 11 mm | <10 mm | <10 mm | 16 mm | 10 µg/mL (≈ 41.6 µM) | 12.5 µg/mL (≈ 52 µM) | 25 µg/mL (≈ 104 µM) | 25 µg/mL (≈ 104 µM) | 10 µg/mL (≈ 41.6 µM) | <10 mm | 16 mm | <90% | 10 µg/mL (≈ 41.6 µM) | 16 mm | 16 mm | MIC (Staphylococcus aureus [2]): 12.5 µg/mL (≈ 52 µM); MIC (Escherichia coli [15]): 6.25 µg/mL (≈ 26 µM); MIC [23]: 6.25 µg/mL (≈ 26 µM); MIC (Pseudomonas aeruginosa [24]): 6.25 µg/mL (≈ 26 µM)
8 | Cc1cc(C2CCCCC2)n(O)c(=O)c1.NCCO [CICLOPIROX OLAMINE] | 6.25 µg/mL |  |  | 6.25 µg/mL | 20 mm |  |  | 20 mm | 25 mm |  | 6.25 µg/mL | 6.25 µg/mL |  |  | 25 mm |  |  |  |  | 27 mm | MIC [23]: 6.25 µg/mL
9 | O=C(O)c1cn(C2CC2)c2cc(N3CCNCC3)c(F)cc2c1=O [CIPROFLOXACIN] |  | 1.56 µg/mL (≈ 4.71 µM) | 23 mm |  |  | 22 mm | 21 mm |  |  |  |  |  | 6.25 µg/mL (≈ 18.9 µM) |  |  | 30 mm |  |  | 16 mm |  | 
10 | NNC(=O)c1ccncc1 [ISONIAZID] |  |  |  |  |  |  |  |  |  | 0.7 µg/mL (≈ 5.1 µM) |  |  |  | 12.5 µg/mL (≈ 91.1 µM) |  |  | 95% | 50 µg/mL (≈ 365 µM) |  |  | 
11 | CO[C@H]1/C=C/O[C@@]2(C)Oc3c(C)c(O)c4c(O)c(c(/C=N/N5CCN(C)CC5)c(O)c4c3C2=O)NC(=O)/C(C)=C\C=C\[C@H](C)[C@H](O)[C@@H](C)[C@@H](O)[C@@H](C)[C@H](OC(C)=O)[C@@H]1C [RIFAMPIN] |  |  |  |  |  |  |  |  |  | 0.5 µg/mL (≈ 0.608 µM) |  |  |  | 1.5 µg/mL (≈ 1.82 µM) |  |  | 95% | 1.5 µg/mL (≈ 1.82 µM) |  |  | 

Source: ChEMBL document CHEMBL1944562, “Design, synthesis of some new (2-aminothiazol-4-yl)methylester derivatives as possible antimicrobial and antitubercular agents” (2012)
